Published values gathered from unrelated publications.
Values after ≈ are worked out from the molar mass of the structure shown.

`NCCC(=O)Nc1ccccc1/N=c1\cc(-c2ccc3nc(N)oc3c2)oc2cc(O)ccc12` has an inhibition of 10.5% (MDA-MB-468; cell growth or viability, CCK-8; 1 µM).
`Cc1n[nH]c2ccc3nc(-c4ccc(C(=O)NCCN(C)C)cc4)c4c(c3c12)CCCC4` gave a GI50 of 8 nM (MV4-11; cell growth or viability, resazurin; 72 h).
The inhibition of `NCCC(=O)Nc1ccc(/N=c2\cc(-c3ccc4c(c3)OCO4)oc3ccccc23)cc1` is reported as 6.16% (MDA-MB-468; cell growth or viability, CCK-8; 1 µM).
For `O=C(NCCN1CCCC1)c1ccc(-c2nc3ccc4[nH]ncc4c3c3c2CCCC3)cc1`, the GI50 was 366 nM (MV4-11; cell growth or viability, resazurin; 72 h).
For `OCc1ccc(-c2nn(Cc3cccc(Cl)c3)c3ccccc23)o1`, the inhibition was 75% (RBE; cell growth or viability, ATP luminescence; 46 µM, 72 h).
`N[C@@H](CO)C(=O)Nc1ccccc1/N=c1\cc(-c2ccc3c(c2)OCO3)oc2ccccc12` gave an inhibition of 7.66% (MDA-MB-468; cell growth or viability, CCK-8; 1 µM).
With `OCc1ccc(N2CCc3ccccc3C2)cc1Cl` the inhibition was 84% (RBE; cell growth or viability, ATP luminescence; 46 µM, 72 h).
`C[C@H](N)C(=O)Nc1ccccc1/N=c1\cc(-c2ccc3c(c2)OCO3)oc2ccccc12` has an inhibition of 6.3% (MDA-MB-468; cell growth or viability, CCK-8; 1 µM).
`OCc1ccc(N(Cc2ccc(F)cc2)CC2CC2)cc1Cl` has an inhibition of 55% (RBE; cell growth or viability, ATP luminescence; 46 µM, 72 h).
For `O=C(NCCN1CCCCC1)c1ccc(-c2nc3ccc4[nH]ncc4c3c3c2CCCC3)cc1`, the GI50 was 1700 nM (MV4-11; cell growth or viability, resazurin; 72 h).
For `CC1(C)S[C@@H]2[C@H](NC(=O)[C@H](N)c3ccccc3)C(=O)N2[C@H]1C(=O)O`, the MIC was 1.35 µM (≈ 0.472 µg/mL) (Micrococcus luteus; microbial growth, broth dilution; ATCC4698).
The inhibition of `Cc1ccc(-c2nn(Cc3ccccc3)c3ccccc23)o1` is reported as 59% (RBE; cell growth or viability, ATP luminescence; 46 µM, 72 h).
`COCCNC(=O)c1ccc(-c2nc3ccc4[nH]ncc4c3c3c2CCCC3)cc1` gave a GI50 of 400 nM (MV4-11; cell growth or viability, resazurin; 72 h).
With `OCc1ccc(-c2nn(Cc3ccc(F)cc3)c3ccccc23)o1` the inhibition was 66% (RBE; cell growth or viability, ATP luminescence; 46 µM, 72 h).
`NCCC(=O)Nc1ccccc1/N=c1\cc(-c2ccc3nc(N)oc3c2)oc2ccc(O)cc12` has an inhibition of 40.2% (MDA-MB-468; cell growth or viability, CCK-8; 1 µM).
